Experimental data collected from several papers.
Protocols differ between the studies behind these lines.
Read-out: cell growth or viability

Structure (SMILES) | cell line | technique | time | IC50
N#Cc1ccc(-c2cc(COc3cc(C(F)(F)F)nc4ccccc34)on2)cc1 | K562 | MTS | 72 h | 83.2 µM
Cc1ccc(S(=O)(=O)n2cc(/C=N/NC(=O)c3ccccc3)c3ccccc32)cc1 | MCF-10A | MTT | 48 h | > 50 µM
CC(=O)c1ccc2cc(S(=O)(=O)Nc3ccccc3Cl)ccc2c1 | MDCK | neutral red | 48 h | 12.7 µM
COc1cc(C2C3=C(COC3=O)N(CCO)c3cc4c(cc32)CCC4)cc(OC)c1OC (stereo not shown) | 4T1 | ATP luminescence | 48 h | 0.85 µM
CC(C)=CCc1ncc(/C=C2\NC(=O)[C@H](C(C)C)NC2=O)[nH]1 | NCI-H446 | SRB |  | > 15 µM
Cc1ccc(S(=O)(=O)n2cc(/C=N/NC(=O)c3ccc([N+](=O)[O-])cc3)c3ccccc32)cc1 | MCF-10A | MTT | 48 h | > 50 µM
O=C1C(=O)N(CCn2ncc3c(=O)[nH]cnc32)c2ccc(Cl)cc21 | BALB/3T3 clone A31 | SRB | 72 h | 11.4 µg/mL
CCOC(=O)c1c(C)nc2ccc(-c3cccc(F)c3)cc2c1O | MCF-10A | MTT | 48 h | ≥ 100 µM
Cc1ccc(S(=O)(=O)n2cc(/C=N/NC(=O)Cc3ccccc3C(F)(F)F)c3ccccc32)cc1 | MCF-10A | MTT | 48 h | > 50 µM
FC(F)(F)c1cc(OCc2cc(-c3ccc(Cl)cc3Cl)no2)c2ccccc2n1 | K562 | MTS | 72 h | > 100 µM
C=CC(C)(C)c1[nH]cnc1/C=C1/NC(=O)[C@H](C(C)C)NC1=O | NCI-H446 | SRB |  | 2 µM
Cc1ccc(S(=O)(=O)n2cc(/C=N/NC(=O)c3ccccc3Br)c3ccccc32)cc1 | MCF-10A | MTT | 48 h | > 50 µM
C/C(=C\C(=O)N[C@H](C(=O)N1CCC[C@H]1C(=O)N(c1ccccc1)c1ccc(I)cc1)C(C)(C)C)c1ccc(OP(=O)(O)O)cc1 | JHH7 | CCK-8 |  | 7.19 µM
CC(=O)c1ccc2cc(S(=O)(=O)Nc3ccccc3C)ccc2c1 | MDCK | neutral red | 48 h | 21.8 µM
CN1CCC(NC2CCc3[nH]c4c(C(N)=O)ccc(-c5ccccc5Cl)c4c3C2)CC1 (stereo not shown) | NCI-H446 |  | 96 h | 0.00802 µM
CC(=O)c1ccc2cc(S(=O)(=O)Nc3cccnc3)ccc2c1 | MDCK | neutral red | 48 h | 20.7 µM

Structure (SMILES) | cell line | technique | time | IC50
Cc1ncsc1-c1ccc([C@H](C)NC(=O)[C@@H]2C[C@@H](O)CN2C(=O)[C@@H](NC(=O)CN2CCN(c3cc(-c4ccccc4O)nnc3N)CC2)C(C)(C)C)cc1 | VCaP | ATP luminescence | 7 days | 0.0092 µM
COc1cccc2c1C(=O)c1c(O)c3c(c(O)c1C2=O)C[C@@](O)(C(=O)CO)C[C@@H]3O[C@H]1C[C@H](N)[C@H](O)[C@H](C)O1 | NCI-H446 | SRB |  | 0.8 µM
CCCCC(=O)Nc1ccc(-c2ccc3ncn(CCC)c(=O)c3c2)cn1 | human PBMC | CCK-8 | 72 h | > 10 µM
NC(=O)c1cnc(NCCc2ccc(O)c(Cl)c2)nc1NCc1ccccc1 | JHH7 | CCK-8 | 48 h | 1.29 µM
CC(=O)c1ccc2cc(S(=O)(=O)Nc3ccccc3)ccc2c1 | MDCK | neutral red | 48 h | 90.9 µM
CNC(=O)c1cc(Oc2ccc(NC(=O)Nc3ccc(Cl)c(C(F)(F)F)c3)cc2)ccn1 | BALB/3T3 clone A31 | SRB | 72 h | 0.42 µg/mL
Cc1ccc(S(=O)(=O)n2cc(/C=N/NC(=O)c3cc4ccccc4cc3O)c3ccccc32)cc1 | MCF-10A | MTT | 48 h | > 50 µM
O=c1cc(OCc2cc(-c3ccccc3)no2)c2ccccc2o1 | K562 | MTS | 72 h | > 100 µM
Cc1ccc(S(=O)(=O)n2cc(/C=N/NC(=O)c3cccc(Cl)c3)c3ccccc32)cc1 | MCF-10A | MTT | 48 h | > 50 µM
O=C1C(=O)N(CCn2ncc3c(=O)[nH]cnc32)c2ccc(F)cc21 | BALB/3T3 clone A31 | SRB | 72 h | 19.6 µg/mL
COC[C@H](NC(=O)c1ccn(S(C)(=O)=O)c1)C(=O)Nc1nc(-c2cccc(N3C[C@@H](C)O[C@@H](C)C3)n2)cs1 | VCaP | ATP luminescence | 7 days | 0.0265 µM
Nc1ncnc2c1ncn2CCN1C(=O)C(=O)c2cc(F)ccc21 | BALB/3T3 clone A31 | SRB | 72 h | 47.2 µg/mL
CC(=O)c1ccc2cc(S(=O)(=O)Nc3ccc(Br)cc3)ccc2c1 | MDCK | neutral red | 48 h | 95.8 µM
COc1ccc2c(c1)/C(=N/NC(N)=S)C(=O)N2CCn1ncc2c(=O)[nH]cnc21 | BALB/3T3 clone A31 | SRB | 72 h | 77.5 µg/mL
Nc1ccn([C@@H]2O[C@H](CO)[C@@H](O)C2(F)F)c(=O)n1 | 4T1 | MTT | 48 h | 3.37 µg/mL
